Test [1] addresses Serine/threonine-protein kinase PAK 2 (Homo sapiens, UniProt Q13177). As to the kind of experiment: Inhibition of PAK2 (unknown origin).
The test system of test [2] is NCI-H1573. Briefly: Antiproliferative activity against human NCI-H1573 cells assessed as inhibition of cell proliferation incubated for 3 days by CellTiter-Glo Luminescent Cell Viability Assay. The class given is functional, cell-based. To be noted: NCI-H1573, 72 h. The method, boiled down: (§1)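 Cancer cell lines seeded in 384-well plates on day 1; compound added on day 2 and left for 3 days. On day 5 all medium was aspirated, and viable cells were quantified by CellTiter-Glo luminescence, which measures cellular ATP. Dose-dependent effects on proliferation were determined.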
For orientation: In ATP-based viability assays light output follows the ATP content of the culture.

Test [3] concerns Capan-2. As to the kind of experiment: Antiproliferative activity against human Capan-2 cells assessed as inhibition of cell proliferation incubated for 3 days by CellTiter-Glo Luminescent Cell Viability Assay. To be noted: Capan-2, 72 h. The class given is functional, cell-based. The gist of the method:
as §1

For test [4], the system named is HPAC. Briefly: Antiproliferative activity against human HPAC cells assessed as inhibition of cell proliferation incubated for 3 days by CellTiter-Glo Luminescent Cell Viability Assay. Conditions: 72 h. In kind it is functional, cell-based. The gist of the method: as §1
The test system of test [5] is Panc 04.03. Briefly: Antiproliferative activity against human Panc 04.03 cells assessed as inhibition of cell proliferation incubated for 3 days by CellTiter-Glo Luminescent Cell Viability Assay. In kind it is functional, cell-based. To be noted: Panc 04.03, 72 h. The method, boiled down:
(§2)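 Cells of each line were plated in 384-well plates on day 1 and exposed to compound from day 2 for 3 days. On day 5 all medium was aspirated. Viable cell number was read by CellTiter-Glo luminescence, which quantifies cellular ATP.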

The subject of test [6] is Hs 766. Briefly: Antiproliferative activity against human Hs766T cells assessed as inhibition of cell proliferation incubated for 3 days by CellTiter-Glo Luminescent Cell Viability Assay. Conditions: Hs 766, 72 h. In kind it is functional, cell-based. The gist of the method: as §1
Test [7] has as its system DAN-G. Briefly: Antiproliferative activity against human DAN-G cells assessed as inhibition of cell proliferation incubated for 3 days by CellTiter-Glo Luminescent Cell Viability Assay. The class given is functional, cell-based. To be noted: 72 h. The method, boiled down: as §1
Test [8] concerns SU.86.86. Briefly: Antiproliferative activity against human SU-86-86 cells assessed as inhibition of cell proliferation incubated for 3 days by CellTiter-Glo Luminescent Cell Viability Assay. In kind it is functional, cell-based. To be noted: SU.86.86, 72 h. The gist of the method: as §2
The subject of test [9] is NCI-H1666. Briefly: Inhibition of anchorage independent cell growth in human NCI-H1666 cells incubated for 6 days by Alamar blue reagent based fluorescence plate reader analysis. The class given is functional. To be noted: NCI-H1666, 144 h.
Test [10] deals with NCI-H1770. Briefly: Inhibition of anchorage independent cell growth in human NCI-H1770 cells incubated for 6 days by Alamar blue reagent based fluorescence plate reader analysis. The class given is functional. To be noted: NCI-H1770, 144 h. A general note: Alamar Blue is a resazurin reagent that responds to reducing activity.
In test [11] the test system is MDA-MB-157. Briefly: Antiproliferative activity against human MDA-MB-157 cells assessed as inhibition of cell proliferation incubated for 3 days by CellTiter-Glo Luminescent Cell Viability Assay. To be noted: MDA-MB-157, 72 h. The class given is functional, cell-based. The method, boiled down:
as §1

The target in test [12] is Protein kinase C beta type (Homo sapiens, UniProt P05771). As to the kind of experiment: Inhibition of human PKCbeta1 in presence of ATP relative to control. Conditions: concentration not given here.
Chain of Protein kinase C beta type (P05771 2-671 limits assumed): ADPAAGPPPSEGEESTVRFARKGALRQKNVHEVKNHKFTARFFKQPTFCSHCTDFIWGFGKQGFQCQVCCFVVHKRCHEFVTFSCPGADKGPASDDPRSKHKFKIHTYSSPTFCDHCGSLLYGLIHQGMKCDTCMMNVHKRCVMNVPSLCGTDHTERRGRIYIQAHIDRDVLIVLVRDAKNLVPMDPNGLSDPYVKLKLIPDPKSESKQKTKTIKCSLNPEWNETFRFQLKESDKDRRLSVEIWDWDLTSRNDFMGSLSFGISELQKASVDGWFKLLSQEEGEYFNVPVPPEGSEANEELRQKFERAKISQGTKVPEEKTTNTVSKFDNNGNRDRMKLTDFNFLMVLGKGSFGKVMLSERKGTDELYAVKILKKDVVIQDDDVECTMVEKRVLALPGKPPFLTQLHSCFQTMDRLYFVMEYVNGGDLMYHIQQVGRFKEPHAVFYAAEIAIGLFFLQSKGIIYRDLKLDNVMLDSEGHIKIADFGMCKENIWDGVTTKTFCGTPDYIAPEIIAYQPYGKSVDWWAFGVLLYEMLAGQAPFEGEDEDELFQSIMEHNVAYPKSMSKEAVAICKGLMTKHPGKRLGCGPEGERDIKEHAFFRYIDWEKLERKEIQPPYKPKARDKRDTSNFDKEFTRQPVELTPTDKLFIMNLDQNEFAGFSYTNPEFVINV
Test [13] deals with Tyrosine-protein kinase Fyn (Homo sapiens, UniProt P06241). As to the kind of experiment: Inhibition of human FYN assessed as inhibition constant in presence of ATP.
Chain of Tyrosine-protein kinase Fyn (P06241 whole entry): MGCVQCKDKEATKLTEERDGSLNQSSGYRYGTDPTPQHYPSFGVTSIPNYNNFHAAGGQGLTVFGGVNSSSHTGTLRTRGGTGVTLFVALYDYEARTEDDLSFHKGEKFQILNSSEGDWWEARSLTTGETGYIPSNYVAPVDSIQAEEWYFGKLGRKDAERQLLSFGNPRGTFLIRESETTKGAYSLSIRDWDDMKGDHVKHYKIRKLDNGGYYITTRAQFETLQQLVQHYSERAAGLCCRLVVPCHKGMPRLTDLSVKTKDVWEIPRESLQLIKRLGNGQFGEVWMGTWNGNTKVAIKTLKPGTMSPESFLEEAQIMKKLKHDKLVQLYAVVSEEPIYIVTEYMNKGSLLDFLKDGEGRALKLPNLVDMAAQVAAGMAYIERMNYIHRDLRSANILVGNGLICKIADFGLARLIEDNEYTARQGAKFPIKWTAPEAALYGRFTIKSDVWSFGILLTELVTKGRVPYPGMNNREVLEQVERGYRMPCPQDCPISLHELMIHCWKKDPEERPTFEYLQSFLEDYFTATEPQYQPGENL
Test [14] addresses RAC-gamma serine/threonine-protein kinase (Homo sapiens, UniProt Q9Y243). Briefly: Inhibition of human AKT3 assessed as inhibition constant in presence of ATP.
The target in test [15] is T1, Receptor-type tyrosine-protein kinase FLT3 (Homo sapiens, UniProt P36888).
T1 sequence (P36888 whole entry): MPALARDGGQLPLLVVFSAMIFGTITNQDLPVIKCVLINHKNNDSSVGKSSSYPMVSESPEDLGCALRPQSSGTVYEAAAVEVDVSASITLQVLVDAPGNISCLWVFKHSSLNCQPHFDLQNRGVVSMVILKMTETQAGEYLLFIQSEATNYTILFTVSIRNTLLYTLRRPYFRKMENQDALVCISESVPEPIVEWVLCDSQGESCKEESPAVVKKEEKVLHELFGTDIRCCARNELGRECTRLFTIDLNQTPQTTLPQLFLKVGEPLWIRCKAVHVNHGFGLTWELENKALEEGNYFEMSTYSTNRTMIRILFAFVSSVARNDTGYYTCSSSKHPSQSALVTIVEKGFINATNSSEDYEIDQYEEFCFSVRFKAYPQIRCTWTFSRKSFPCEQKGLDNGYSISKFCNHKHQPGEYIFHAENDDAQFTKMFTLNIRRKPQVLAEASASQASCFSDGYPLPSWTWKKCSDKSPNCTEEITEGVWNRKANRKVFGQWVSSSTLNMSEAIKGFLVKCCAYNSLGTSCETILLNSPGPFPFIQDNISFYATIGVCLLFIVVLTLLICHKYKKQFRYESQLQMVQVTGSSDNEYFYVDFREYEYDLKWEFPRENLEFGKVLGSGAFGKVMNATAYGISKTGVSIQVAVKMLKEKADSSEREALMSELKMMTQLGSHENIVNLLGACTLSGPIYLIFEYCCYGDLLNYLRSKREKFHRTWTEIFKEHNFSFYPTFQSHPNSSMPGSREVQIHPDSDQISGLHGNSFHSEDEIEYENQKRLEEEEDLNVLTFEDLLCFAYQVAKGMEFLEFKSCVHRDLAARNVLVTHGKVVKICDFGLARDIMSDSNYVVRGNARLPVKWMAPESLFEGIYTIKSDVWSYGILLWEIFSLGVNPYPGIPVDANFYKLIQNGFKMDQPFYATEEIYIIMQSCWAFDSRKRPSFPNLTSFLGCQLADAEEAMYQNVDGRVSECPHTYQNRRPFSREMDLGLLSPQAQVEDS
Briefly: Inhibition of human FLT3 in presence of ATP.

Test [16] has as its target Ribosomal protein S6 kinase alpha-3 (Homo sapiens, UniProt P51812). Briefly: Inhibition of human RSK2 in presence of ATP by cellular assay.
The target in test [17] is Protein kinase C theta type (Homo sapiens, UniProt Q04759). Briefly: Inhibition of human PKCtheta in presence of ATP by cellular assay.
Chain of Protein kinase C theta type (Q04759 whole entry): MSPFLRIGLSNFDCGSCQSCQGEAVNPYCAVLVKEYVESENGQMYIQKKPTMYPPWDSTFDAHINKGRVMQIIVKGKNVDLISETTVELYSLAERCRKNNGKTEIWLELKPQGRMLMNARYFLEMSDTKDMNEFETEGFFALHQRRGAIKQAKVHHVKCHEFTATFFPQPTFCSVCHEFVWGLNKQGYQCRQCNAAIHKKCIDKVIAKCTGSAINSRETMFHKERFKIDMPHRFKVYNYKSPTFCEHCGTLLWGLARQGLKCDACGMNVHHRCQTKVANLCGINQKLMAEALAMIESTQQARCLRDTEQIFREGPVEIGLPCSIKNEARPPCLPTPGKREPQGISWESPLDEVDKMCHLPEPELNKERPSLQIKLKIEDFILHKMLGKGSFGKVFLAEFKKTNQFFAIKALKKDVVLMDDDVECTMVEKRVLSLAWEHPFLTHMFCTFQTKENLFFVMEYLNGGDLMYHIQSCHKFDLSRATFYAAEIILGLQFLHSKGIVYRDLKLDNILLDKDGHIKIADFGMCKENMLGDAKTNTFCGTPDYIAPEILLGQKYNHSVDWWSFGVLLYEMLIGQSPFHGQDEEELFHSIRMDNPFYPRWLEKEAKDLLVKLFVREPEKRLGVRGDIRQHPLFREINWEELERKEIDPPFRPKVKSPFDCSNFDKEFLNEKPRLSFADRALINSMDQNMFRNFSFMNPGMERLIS
The subject of test [18] is GTL 16 cell line. Briefly: Antitumor activity against human GTL-16 cell line xenografted in nude mouse assessed as tumor growth inhibition at 10 mg/kg, po administered once daily for 9 to 18 days relative to control. In kind it is functional. Conditions: time 9-18 day, read-out: TGI. The gist of the method: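 Tumor cells were implanted s.c. into the right flank of female nu/nu nude mice aged 6–8 weeks. Animals were randomized into treatment groups once tumors were established (example: day 8 postimplant, about 170 mm3, animals >22 g). Compound in 0.5% methylcellulose was given by oral gavage. Tumors were measured with calipers two to three times per week.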
(Xenograft models place foreign cells or tissue in a host animal.)

Test [19] has as its system HCT-116. As to the kind of experiment: Antitumor activity against human HCT-116 cells xenografted in nude mouse assessed as inhibition of [3H]FLT uptake at 15 mg/kg, po administered twice a day for 6 days and measured after 2 hrs post [3H]FLT administration by scintillation counter analysis relative to control. To be noted: HCT-116, 144 h, time 6 day. In kind it is functional. The gist of the method: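 HCT116 xenograft mice (tumors 300–350 mm3, n = 5 per group) received oral vehicle or compound, with harvests on days 2, 3 and 6. Isoflurane-anesthetized mice were given [3H]FLT (15 nCi/g, i.p.) 2 h before killing. Tumor and liver were weighed, solubilized and scintillation-counted. SUV = C/(ID/W), and uptake is reported as the tumor-to-liver SUV ratio.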

Consider one compound from ChEMBL document CHEMBL5678802, “Small-molecule p21-activated kinase inhibitor PF-3758309 is a potent inhibitor of oncogenic signaling and tumor growth” (Proc Natl Acad Sci U S A, 2010).

Structures are written as SMILES.

For orientation: IC50 means the point on the concentration scale where inhibition reaches its midpoint. As a reminder, the inhibition is how much of the control response was suppressed. The Ki is a measure of affinity in units of concentration, obtained from inhibition or displacement.

Chain of Serine/threonine-protein kinase PAK 2 (Q13177 whole entry): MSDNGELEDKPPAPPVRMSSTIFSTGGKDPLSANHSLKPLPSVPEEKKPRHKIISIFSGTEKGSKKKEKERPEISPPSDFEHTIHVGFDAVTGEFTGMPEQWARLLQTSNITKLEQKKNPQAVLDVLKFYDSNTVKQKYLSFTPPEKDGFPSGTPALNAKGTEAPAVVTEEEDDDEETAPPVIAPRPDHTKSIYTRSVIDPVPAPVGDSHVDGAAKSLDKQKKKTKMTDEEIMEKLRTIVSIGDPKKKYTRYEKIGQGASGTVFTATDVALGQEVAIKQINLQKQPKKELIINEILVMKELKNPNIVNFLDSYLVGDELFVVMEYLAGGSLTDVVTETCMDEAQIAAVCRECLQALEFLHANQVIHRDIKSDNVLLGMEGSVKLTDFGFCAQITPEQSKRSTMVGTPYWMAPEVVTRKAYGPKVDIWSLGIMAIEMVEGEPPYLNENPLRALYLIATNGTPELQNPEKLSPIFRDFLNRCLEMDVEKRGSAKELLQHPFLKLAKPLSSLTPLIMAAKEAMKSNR
Chain of Ribosomal protein S6 kinase alpha-3 (P51812 whole entry): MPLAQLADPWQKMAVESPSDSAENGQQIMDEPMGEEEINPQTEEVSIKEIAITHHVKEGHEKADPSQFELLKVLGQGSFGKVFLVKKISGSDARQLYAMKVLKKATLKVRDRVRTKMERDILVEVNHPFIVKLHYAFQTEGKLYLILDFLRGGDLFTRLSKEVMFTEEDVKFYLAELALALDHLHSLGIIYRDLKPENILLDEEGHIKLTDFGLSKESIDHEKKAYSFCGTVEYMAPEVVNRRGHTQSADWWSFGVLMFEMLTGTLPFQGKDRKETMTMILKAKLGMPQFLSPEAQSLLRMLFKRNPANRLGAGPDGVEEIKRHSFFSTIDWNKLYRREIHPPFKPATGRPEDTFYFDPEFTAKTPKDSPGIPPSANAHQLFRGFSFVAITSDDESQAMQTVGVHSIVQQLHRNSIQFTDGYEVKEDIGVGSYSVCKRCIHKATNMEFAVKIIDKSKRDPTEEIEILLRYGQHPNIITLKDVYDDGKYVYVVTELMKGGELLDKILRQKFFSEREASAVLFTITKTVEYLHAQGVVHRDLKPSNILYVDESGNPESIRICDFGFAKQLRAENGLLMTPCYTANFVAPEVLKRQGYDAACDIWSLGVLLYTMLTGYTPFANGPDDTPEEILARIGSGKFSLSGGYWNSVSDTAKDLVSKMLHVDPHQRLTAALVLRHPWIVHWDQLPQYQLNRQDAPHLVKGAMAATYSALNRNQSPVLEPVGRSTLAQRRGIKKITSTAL
Chain of RAC-gamma serine/threonine-protein kinase (Q9Y243 whole entry): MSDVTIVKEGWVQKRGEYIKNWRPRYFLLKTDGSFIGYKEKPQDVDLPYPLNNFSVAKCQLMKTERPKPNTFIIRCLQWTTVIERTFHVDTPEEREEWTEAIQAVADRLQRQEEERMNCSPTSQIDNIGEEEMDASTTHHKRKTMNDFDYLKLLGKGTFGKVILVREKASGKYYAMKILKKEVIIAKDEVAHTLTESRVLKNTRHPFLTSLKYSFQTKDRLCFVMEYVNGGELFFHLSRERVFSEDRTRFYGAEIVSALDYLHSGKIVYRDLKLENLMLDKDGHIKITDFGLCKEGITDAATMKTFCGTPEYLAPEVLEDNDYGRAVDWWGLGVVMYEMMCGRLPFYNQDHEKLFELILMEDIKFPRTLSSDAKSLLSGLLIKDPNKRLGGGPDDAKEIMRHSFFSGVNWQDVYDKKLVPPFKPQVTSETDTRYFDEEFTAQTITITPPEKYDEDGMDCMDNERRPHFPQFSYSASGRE

As to `Cc1nc(Nc2n[nH]c3c2CN(C(=O)N[C@H](CN(C)C)c2ccccc2)C3(C)C)c2sccc2n1` [PF-03758309], the 50% inhibitory concentration (IC50) in [1] worked out at 190 nM; in [2] it was 22 nM; in test [3], 136 nM; in [4], 265 nM; in [5], 347 nM; in test [6], 416 nM. Also, the concentration for half-maximal inhibition (IC50) in test [7] worked out at 518 nM; in [8], 898 nM; in [9] it was 6.25 nM; in [10] it was 1.84 nM; in test [11], 145 nM; in [15], 96 nM. In addition, the half-inhibitory concentration (IC50) turned out to be 171 nM in [16] and 568 nM in test [17]. In addition, the inhibition in test [12] came to 71%. Moreover, the results for the inhibitory constant (Ki) in [13] and in test [14] were 26 nM and 172 nM, respectively. The inhibition in vivo at 10 mg/kg in test [18] was found to be 0%. Also, in [19], the inhibition in vivo at 15 mg/kg was found to be 32.5%.
